Active and inactive are the calls of the source. No cut-off for these calls is given here.
Key:
[1] = tested on: A-375; assay: Cytotoxicity against human A375 cells assessed as cell viability after 24 hrs by MTT assay; assay type: functional
How it was run: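 A375 cells seeded at 10,000/well, incubated overnight, then treated for 24 h. MTT added at 10% of culture volume for 2 h at 37 °C. Formazan dissolved in 20% SDS/50% DMF overnight at 37 °C; absorbance read at 570 nm against a medium blank. Viability expressed as percent of untreated cells.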

[2] = tested on: COLO 205; assay: Growth inhibition of human COLO205 cells by NCI anti-cancer screening method; assay type: functional
[3] = tested on: NCI-H522; assay: Growth inhibition of human NCI-H522 cells by NCI anti-cancer screening method; assay type: functional
[4] = tested on: A-375; assay: Increase in p21 mRNA expression in human A375 cells at 4 uM after 24 hrs by RT-PCR; assay type: functional, cell-based
How it was run: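 RT-PCR on RNA from A375 cells treated 24 h at 4 µM, using Bcl-2- or p21-specific primers with GAPDH as internal control. Products were visualized on 1% agarose gels stained with ethidium bromide. Untreated and DMSO-treated cells served as controls.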

[5] = tested on: A-375; assay: Increase in p27 protein expression in human A375 cells at 4 uM after 24 hrs by Western blot; assay type: functional, cell-based
How it was run: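 A375 cells (DMEM, 10% FCS, 37 °C, 5% CO2) were treated at 4 µM for 24 h. Lysates were loaded at 30 µg protein/lane on 12% SDS-PAGE and transferred to PVDF. Membranes were blocked 2 h in TBST, incubated with primary antibody overnight at 4 °C (p53 1:100, p27 1:500, NF-κB p65 1:500), then HRP secondary 1 h, with chemiluminescent detection. β-actin was the loading control; untreated and DMSO controls were run.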

[6] = tested on: MDA-MB-468; assay: Growth inhibition of human MDA-MB-468 cells by NCI anti-cancer screening method; assay type: functional
[7] = tested on: OVCAR-5; assay: Growth inhibition of human OVCAR5 cells by NCI anti-cancer screening method; assay type: functional
[8] = tested on: NCI; assay: Growth inhibition of human RXF393 cells by NCI anti-cancer screening method; assay type: functional
[9] = tested on: UACC-62; assay: Growth inhibition of human UACC62 cells by NCI anti-cancer screening method; assay type: functional
[10] = tested on: UACC-257; assay: Growth inhibition of human UACC257 cells by NCI anti-cancer screening method; assay type: functional
[11] = tested on: OVCAR-4; assay: Growth inhibition of human OVCAR4 cells by NCI anti-cancer screening method; assay type: functional
[12] = tested on: HCT-15; assay: Growth inhibition of human HCT15 cells by NCI anti-cancer screening method; assay type: functional
[13] = tested on: ACHN; assay: Growth inhibition of human ACHN cells by NCI anti-cancer screening method; assay type: functional
[14] = tested on: NCI-H226; assay: Growth inhibition of human NCI-H226 cells by NCI anti-cancer screening method; assay type: functional
[15] = tested on: A-375; assay: Increase in active PARP cleavage product (85kDa) level in human A375 cells at 4 uM after 24 hrs by Western blot; assay type: functional, cell-based
How it was run: (§1)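 A375 cells were exposed 24 h at 4 µM. Lysates (30 µg/lane) were run on 12% SDS-PAGE and transferred to PVDF, then probed overnight at 4 °C with anti-cleaved caspase-3 (1:200, detects 21 kDa) or anti-PARP (1:2000, detects 113 and 85 kDa). HRP secondary and chemiluminescence were used. β-tubulin was the loading control; untreated and DMSO controls were included.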

[16] = tested on: A-375; assay: Increase in cytochrome C release in human A375 cells at 4 uM after 24 hrs by Western blot; assay type: functional, cell-based
How it was run: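 Western blot of A375 cell lysates after 24 h exposure at 4 µM, with 30 µg protein/lane on 12% SDS-PAGE and transfer to PVDF. Probed overnight at 4 °C with anti-cytochrome c (1:500), then HRP secondary and chemiluminescence. β-actin was the loading control; untreated and DMSO-only cells served as controls.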

[17] = tested on: K562; assay: Growth inhibition of human K562 cells by NCI anti-cancer screening method; assay type: functional
[18] = tested on: T47D; assay: Growth inhibition of human T47D cells by NCI anti-cancer screening method; assay type: functional
[19] = tested on: A-375; assay: Induction of apoptosis in human A375 cells assessed as sub-G1 phase accumulation at 4 uM after 24 hrs by propidium iodide staining based flow cytometry; assay type: functional
How it was run: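 A375 cells (5×10^5 per 60 mm dish) were grown 24 h, then treated 24 h at 0–4 µM. Cells were harvested with trypsin-EDTA, fixed in ice-cold 70% ethanol for 30 min at 4 °C, treated with RNase A (1 mg/ml) for 30 min at 37 °C, and stained with propidium iodide. Cell-cycle distribution, including the sub-G1 fraction, was measured by flow cytometry. DMSO-exposed cells were the control.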

[20] = tested on: A549; assay: Growth inhibition of human A549 cells by NCI anti-cancer screening method; assay type: functional
[21] = tested on: A-375; assay: Increase in active caspase-3 protein level in human A375 cells at 4 uM after 24 hrs by Western blot; assay type: functional, cell-based; how it was run: as §1
[22] = tested on: SF-539; assay: Growth inhibition of human SF539 cells by NCI anti-cancer screening method; assay type: functional
[23] = tested on: 786-0; assay: Growth inhibition of human 786-0 cells by NCI anti-cancer screening method; assay type: functional
[24] = tested on: HCT-116; assay: Growth inhibition of human HCT116 cells by NCI anti-cancer screening method; assay type: functional
[25] = tested on: NCI/ADR-RES; assay: Growth inhibition of human NCI/ADR-RES cells by NCI anti-cancer screening method; assay type: functional
[26] = tested on: A-375; assay: Cell cycle arrest in human A375 cells assessed as decrease in G2/M phase at 4 uM after 24 hrs by propidium iodide staining based flow cytometry; assay type: functional; parameters: scale not given: the % may be the effect or the level left
How it was run: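 A375 melanoma cells (DMEM, 10% FCS, 37 °C, 5% CO2) seeded at 5×10^5 per dish and grown 24 h, then exposed to 0–4 µM for 24 h. Harvested with trypsin-EDTA, fixed in ice-cold 70% ethanol, RNase A treated (1 mg/ml, 37 °C, 30 min), stained with propidium iodide and analysed by flow cytometry for phase distribution.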

[27] = tested on: M14; assay: Growth inhibition of human M14 cells by NCI anti-cancer screening method; assay type: functional
[28] = tested on: NCI-H460; assay: Growth inhibition of human NCI-H460 cells by NCI anti-cancer screening method; assay type: functional
[29] = tested on: MOLT-4; assay: Growth inhibition of human MOLT4 cells by NCI anti-cancer screening method; assay type: functional
[30] = tested on: HT-29; assay: Growth inhibition of human HT-29 cells by NCI anti-cancer screening method; assay type: functional
[31] = tested on: A-375; assay: Decrease in CDK2 protein expression in human A375 cells at 4 uM after 24 hrs by Western blot; assay type: functional, cell-based
How it was run: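 A375 cells treated at 4 µM for 24 h, lysed, protein quantified by Bradford. 30 µg/lane run on 12% SDS-PAGE and transferred to PVDF. Blocked 2 h in TBST with 5% blocker. Probed with rabbit polyclonal CDK2 antibody (1:500) overnight at 4 °C, then HRP secondary (1:2000) 1 h. Chemiluminescent detection; β-tubulin loading control; untreated and DMSO controls.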

[32] = tested on: A-375; assay: Decrease in Bcl-2 mRNA expression in human A375 cells at 4 uM after 24 hrs by RT-PCR
[33] = tested on: SK-MEL-5; assay: Growth inhibition of human SK-MEL-5 cells by NCI anti-cancer screening method; assay type: functional

`COc1cc2c(cc1OCCCCCOc1ccc(-n3c(C)nc4ccccc4c3=O)cc1)N=C[C@@H]1CCCN1C2=O` was tested. Which Activity [1] did it give?
The Activity was 49.01%.

And the GI50 [2]?
Its GI50 is 180 nM.

And the GI50 [3]?
Its GI50 is 120 nM.

And the Activity [4]?
Its Activity is “Active”.

And the Activity [5]?
Its Activity is “Active”.

And the GI50 [6]?
Its GI50 is 160 nM.

And the GI50 [7]?
The GI50 was 330 nM.

What about the GI50 [8] of the same compound?
The GI50 was 210 nM.

And the GI50 [9]?
Its GI50 is 160 nM.

What about the GI50 [10] of the same compound?
Its GI50 is 390 nM.

What about the GI50 [11] of the same compound?
The GI50 was 370 nM.

And the GI50 [12]?
Its GI50 is 1090 nM.

And the GI50 [13]?
Its GI50 is 290 nM.

And the GI50 [14]?
The GI50 was 160 nM.

And the Activity [15]?
The Activity was “Active”.

And the Activity [16]?
Its Activity is “Active”.

What about the GI50 [17] of the same compound?
Its GI50 is 60 nM.

And the GI50 [18]?
Its GI50 is 170 nM.

What about the Activity [19] of the same compound?
Its Activity is 31.52%.

What about the GI50 [20] of the same compound?
Its GI50 is 230 nM.

What about the Activity [21] of the same compound?
Its Activity is “Active”.

What about the GI50 [22] of the same compound?
Its GI50 is 220 nM.

What about the GI50 [23] of the same compound?
Its GI50 is 170 nM.

What about the GI50 [24] of the same compound?
Its GI50 is 150 nM.

What about the GI50 [25] of the same compound?
Its GI50 is 1730 nM.

What about the Activity [26] of the same compound?
The Activity was 9.15%.

And the GI50 [27]?
The GI50 was 170 nM.

And the GI50 [28]?
Its GI50 is 200 nM.

And the GI50 [29]?
The GI50 was 190 nM.

What about the GI50 [30] of the same compound?
Its GI50 is 260 nM.

What about the Activity [31] of the same compound?
The Activity was “Active”.

And the “Decrease in Bcl-2 mRNA expression” value [32]?
The value was “Active”.

What about the GI50 [33] of the same compound?
Its GI50 is 160 nM.
